Results taken from ChEMBL document CHEMBL1143812, “A novel bis-tetrahydrofuranylurethane-containing nonpeptidic protease inhibitor (PI), GRL-98065, is potent against multiple-PI-resistant human immunodeficiency virus in vitro” (Antimicrob Agents Chemother, 2007).

Experiments:
[1] = test system: Human immunodeficiency virus 1; test: Antiviral activity against ritonavir-resistant HIV1 in MT4 cells assessed as inhibition of p24 Gag protein expression by MTT assay; format: functional, organism-based; settings: Human immunodeficiency virus 1, MT4
Summary of the method: (§1)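 MT-4 cells (10^5/ml) infected with 100 TCID50s of wild-type or PI-resistant NL4-3 virus and incubated at 37°C with or without graded drug concentrations. On day 7, supernatant p24 Gag was measured by chemiluminescent enzyme immunoassay. […] Assays were run in duplicate or triplicate.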

[2] = test system: Human immunodeficiency virus 1; test: Antiviral activity against idinavir-resistant HIV1 in MT4 cells assessed as inhibition of p24 Gag protein expression by MTT assay; format: functional, organism-based; settings: Human immunodeficiency virus 1, MT4; summary of the method: as §1
[3] = test system: Human immunodeficiency virus 1; test: Antiviral activity against nelfinavir-resistant HIV1 in MT4 cells assessed as inhibition of p24 Gag protein expression by MTT assay; format: functional, organism-based; settings: Human immunodeficiency virus 1, MT4; summary of the method: as §1
[4] = test system: Human immunodeficiency virus 1; test: Antiviral activity against atazanavir-resistant HIV1 in MT4 cells assessed as inhibition of p24 Gag protein expression by MTT assay; format: functional, organism-based; settings: Human immunodeficiency virus 1, MT4; summary of the method: as §1
[5] = test system: Human immunodeficiency virus 1; test: Antiviral activity against lopinavir-resistant HIV1 in MT4 cells assessed as inhibition of p24 Gag protein expression by MTT assay; format: functional, organism-based; settings: Human immunodeficiency virus 1, MT4; summary of the method: as §1
[6] = test system: Human immunodeficiency virus 1; test: Antiviral activity against amprenavir-resistant HIV1 in MT4 cells assessed as inhibition of p24 Gag protein expression by MTT assay; format: functional, organism-based; settings: Human immunodeficiency virus 1, MT4; summary of the method: as §1
[7] = test system: Human immunodeficiency virus 1; test: Antiviral activity against HIV1 GRL98065p20 in MT4 cells assessed as inhibition of p24 Gag protein expression by MTT assay; format: functional, organism-based; settings: Human immunodeficiency virus 1, MT4; summary of the method: as §1
[8] = test system: Human immunodeficiency virus 1; test: Antiviral activity against HIV1 GRL98065p30 in MT4 cells assessed as inhibition of p24 Gag protein expression by MTT assay; format: functional, organism-based; settings: Human immunodeficiency virus 1, MT4; summary of the method: as §1
[9] = test system: Human immunodeficiency virus 1; test: Antiviral activity against HIV1 GRL98065p40 in MT4 cells assessed as inhibition of p24 Gag protein expression by MTT assay; format: functional, organism-based; settings: Human immunodeficiency virus 1, MT4; summary of the method: as §1
[10] = test system: Human immunodeficiency virus 1; test: Antiviral activity against wild type HIV1 ERS104prc X4 in phytohemagglutininin-activated PBMCs assessed as inhibition of p24 Gag protein expression by MTT assay; format: functional, organism-based
Summary of the method: (§2)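 PHA-activated PBMCs (10^6/ml) infected with 50 TCID50s of each isolate and cultured with or without drug in 10-fold serial dilutions. The read-out was supernatant p24 Gag by chemiluminescent enzyme immunoassay. Assays were run in duplicate or triplicate, with one donor per experiment and three donors in total.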

[11] = test system: Human immunodeficiency virus 1; test: Antiviral activity against HIV1 MDR/TM X4 in phytohemagglutininin-activated PBMCs assessed as inhibition of p24 Gag protein expression by MTT assay; format: functional, organism-based
Summary of the method: (§3)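 PHA-activated PBMCs (10^6/ml) infected with 50 TCID50s of each isolate and cultured with or without drug in 10-fold serial dilutions. The read-out was supernatant p24 Gag by chemiluminescent enzyme immunoassay. […] Assays were run in duplicate or triplicate, with one donor per experiment and three donors in total.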

[12] = test system: Human immunodeficiency virus 1; test: Antiviral activity against HIV1 MDR/MM R5 in phytohemagglutininin-activated PBMCs assessed as inhibition of p24 Gag protein expression by MTT assay; format: functional, organism-based; summary of the method: as §3
[13] = test system: Human immunodeficiency virus 1; test: Antiviral activity against HIV1 MDR/JSL R5 in phytohemagglutininin-activated PBMCs assessed as inhibition of p24 Gag protein expression by MTT assay; format: functional, organism-based; summary of the method: as §3
[14] = test system: Human immunodeficiency virus 1; test: Antiviral activity against HIV1 MDR/B X4 in phytohemagglutininin-activated PBMCs assessed as inhibition of p24 Gag protein expression by MTT assay; format: functional, organism-based; summary of the method: as §3
[15] = test system: Human immunodeficiency virus 1; test: Antiviral activity against HIV1 92UG029 X4 subtype A in phytohemagglutininin-activated PBMCs assessed as inhibition of p24 Gag protein expression by MTT assay; format: functional, organism-based; summary of the method: as §3
[16] = test system: Human immunodeficiency virus 1; test: Antiviral activity against HIV1 92UG037 subtype A R5 in phytohemagglutininin-activated PBMCs assessed as inhibition of p24 Gag protein expression by MTT assay; format: functional, organism-based; summary of the method: as §3
[17] = test system: Human immunodeficiency virus 1; test: Antiviral activity against HIV1 97ZA003 R5 subtype C in phytohemagglutininin-activated PBMCs assessed as inhibition of p24 Gag protein expression by MTT assay; format: functional, organism-based; summary of the method: as §3
[18] = test system: Human immunodeficiency virus 1; test: Antiviral activity against HIV1 92TH019 R5 subtype E in phytohemagglutininin-activated PBMCs assessed as inhibition of p24 Gag protein expression by MTT assay; format: functional, organism-based; summary of the method: as §3
[19] = test system: Human immunodeficiency virus 1; test: Antiviral activity against saquinavir-resistant HIV1 in MT4 cells assessed as inhibition of p24 Gag protein expression by MTT assay; format: functional, organism-based; settings: Human immunodeficiency virus 1, MT4; summary of the method: as §1
[20] = test system: Human immunodeficiency virus 1; test: Antiviral activity against HIV1 LAI in MT2 cells assessed as inhibition of p24 Gag protein expression by MTT assay; format: functional, organism-based; settings: Human immunodeficiency virus 1, LAI
Summary of the method: (§4)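 MT-2 cells (2 × 10^4/ml) were infected with 100 TCID50s of the HIV-1LAI, HIV-2EHO or HIV-2ROD strain. They were cultured with serial drug concentrations at 37°C for 7 days. MTT was then added for 4 h at 37°C, formazan was dissolved in acidified isopropanol with 4% Triton X-100, and optical density was read. EC50 is the mean of three independent experiments, each run in duplicate.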

[21] = test system: Human immunodeficiency virus 2; test: Antiviral activity against HIV2 EHO in MT2 cells assessed as inhibition of p24 Gag protein expression by MTT assay; format: functional, organism-based; settings: Human immunodeficiency virus 2, EHO; summary of the method: as §4
[22] = test system: Human immunodeficiency virus 2; test: Antiviral activity against HIV2 ROD in MT2 cells assessed as inhibition of p24 Gag protein expression by MTT assay; format: functional, organism-based; settings: Human immunodeficiency virus 2, ROD; summary of the method: as §4
[23] = Cytotoxicity against human MT2 cells assessed as inhibition of p24 Gag protein expression by MTT assay; format: cell-based
[24] = test system: Human immunodeficiency virus 1; test: Antiviral activity against HIV1 MDR/C X4 in phytohemagglutininin-activated PBMCs assessed as inhibition of p24 Gag protein expression by MTT assay; format: functional, organism-based; summary of the method: as §3
[25] = test system: Human immunodeficiency virus 1; test: Antiviral activity against HIV1 MDR/G X4 in phytohemagglutininin-activated PBMCs assessed as inhibition of p24 Gag protein expression by MTT assay; format: functional, organism-based; summary of the method: as §2
[26] = test system: Human immunodeficiency virus 1; test: Antiviral activity against HIV1 BaL R5 subtype B in phytohemagglutininin-activated PBMCs assessed as inhibition of p24 Gag protein expression by MTT assay; format: functional, organism-based; summary of the method: as §2
[27] = test system: Human immunodeficiency virus 1; test: Antiviral activity against HIV1 NL4-3 in MT4 cells by MTT assay; format: functional, organism-based; settings: Human immunodeficiency virus 1, NL4-3, MT4

Row | Compound | EC50 [1] | EC50 [2] | EC50 [3] | EC50 [4] | EC50 [6] | EC50 [7] | EC50 [8] | EC50 [9] | EC50 [10] | EC50 [11] | EC50 [12] | EC50 [13] | EC50 [15] | EC50 [16] | EC50 [17] | EC50 [18] | EC50 [20] | EC50 [21] | EC50 [22] | CC50 [23] | other results
1 | CC(C)CN(C[C@@H](O)[C@H](Cc1ccccc1)NC(=O)O[C@H]1CCOC1)S(=O)(=O)c1ccc(N)cc1 | 280 nM | 170 nM | 60 nM | 200 nM | > 1000 nM | 58 nM | 330 nM | > 1000 nM | 29 nM | 300 nM | 480 nM | 430 nM | 46 nM | 27 nM | 33 nM | 21 nM | 36 nM | 250 nM | 570 nM | > 100000 nM | EC50 [5]: 310 nM; EC50 [14]: 360 nM; EC50 [19]: 330 nM
2 | CC(C)(C)NC(=O)[C@@H]1C[C@@H]2CCCC[C@@H]2CN1C[C@@H](O)[C@H](Cc1ccccc1)NC(=O)[C@H](CC(N)=O)NC(=O)c1ccc2ccccc2n1 | 10 nM | 59 nM | 24 nM | 37 nM | 31 nM | 12 nM | 22 nM | 32 nM | 8 nM | 180 nM | 140 nM | 290 nM | 4.8 nM | 3.2 nM | 6.7 nM | 3 nM | 8 nM | 3 nM | 4.3 nM | 16400 nM | EC50 [5]: 32 nM; EC50 [14]: 270 nM; EC50 [24]: 35 nM; EC50 [25]: 33 nM; EC50 [26]: 8.3 nM; EC50 [19]: > 1000 nM; EC50 [27]: 7 nM
3 | Cc1cccc(C)c1OCC(=O)N[C@@H](Cc1ccccc1)[C@@H](O)C[C@H](Cc1ccccc1)NC(=O)[C@H](C(C)C)N1CCCNC1=O [LOPINAVIR] |  |  |  |  |  | 34 nM | 60 nM |  | 7 nM |  |  |  | 7 nM |  | 7.3 nM | 3.3 nM | 7 nM | 2.6 nM | 4.9 nM | > 100000 nM | EC50 [26]: 5.3 nM
4 | CC(C)CN(C[C@@H](O)[C@H](Cc1ccccc1)NC(=O)O[C@H]1CO[C@H]2OCC[C@H]21)S(=O)(=O)c1ccc(N)cc1 | 18 nM | 15 nM | 3.3 nM | 3.4 nM | 330 nM | 21 nM | 36 nM | 210 nM | 3.8 nM | 4.3 nM | 16 nM | 27 nM |  |  |  |  | 3.9 nM | 8 nM | 6.8 nM | 83100 nM | EC50 [14]: 40 nM; EC50 [24]: 9 nM; EC50 [25]: 7 nM; EC50 [19]: 5.8 nM
5 | CC(C)c1nc(CN(C)C(=O)N[C@H](C(=O)N[C@@H](Cc2ccccc2)C[C@H](O)[C@H](Cc2ccccc2)NC(=O)OCc2cncs2)C(C)C)cs1 [RITONAVIR] |  |  |  |  |  | 130 nM | 300 nM |  |  |  |  |  | 71 nM | 41 nM | 39 nM | 30 nM | 54 nM | 210 nM | 260 nM |  | EC50 [27]: 33 nM
6 | CC(C)(C)NC(=O)[C@@H]1CN(Cc2cccnc2)CCN1C[C@@H](O)C[C@@H](Cc1ccccc1)C(=O)N[C@H]1c2ccccc2C[C@H]1O | 250 nM | > 1000 nM | 270 nM | 388 nM | 200 nM | 40 nM | 59 nM | 280 nM | 24 nM | > 1000 nM | > 1000 nM | > 1000 nM | 44 nM | 34 nM | 37 nM | 21 nM | 48 nM | 24 nM | 54 nM | 69800 nM | EC50 [5]: > 1000 nM; EC50 [14]: > 1000 nM; EC50 [24]: > 1000 nM; EC50 [25]: 640 nM; EC50 [26]: 22 nM; EC50 [19]: > 1000 nM
7 | Cc1c(O)cccc1C(=O)N[C@@H](CSc1ccccc1)[C@H](O)CN1C[C@H]2CCCC[C@H]2C[C@H]1C(=O)NC(C)(C)C |  |  |  |  |  | 80 nM | 270 nM |  |  |  |  |  | 43 nM | 56 nM | 37 nM | 29 nM | 32 nM | 30 nM | 240 nM | 8100 nM | EC50 [26]: 18 nM; EC50 [27]: 33 nM
